Data taken from ChEMBL document CHEMBL1133520, “Design, synthesis, and biological evaluation of potent and selective amidino bicyclic factor Xa inhibitors” (J Med Chem, 2000).
“And” between values parts separate entries of the source, which are not always exact repeats. Equal values may be shown once.

What was measured:
Serine protease 1 = Serine protease 1 (Homo sapiens, UniProt P07477); test: Binding affinity against human trypsin
Outline: (§1)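 Human purified enzymes in 0.1 M sodium phosphate, 0.2 M NaCl, 0.5% PEG 6000, pH 7.4. Inhibitor at 0.00316–10 μM in 8 half-log steps. Substrate S2222 for fXa and trypsin, S2366 for thrombin. Hydrolysis rate read at 405 nm over 30 min, with uninhibited controls. Ki calculated from % activity, Km and substrate concentration. Run in duplicate against internal standards.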

Prothrombin = Prothrombin (Homo sapiens, UniProt P00734); test: Binding affinity against human thrombin; outline: as §1
Coagulation factor X [1] = target: Coagulation factor X (Homo sapiens, UniProt P00742); test: Binding affinity against human coagulation factor X
Chain of Coagulation factor X (Homo sapiens, UniProt P00742) (P00742 41-179 limits assumed): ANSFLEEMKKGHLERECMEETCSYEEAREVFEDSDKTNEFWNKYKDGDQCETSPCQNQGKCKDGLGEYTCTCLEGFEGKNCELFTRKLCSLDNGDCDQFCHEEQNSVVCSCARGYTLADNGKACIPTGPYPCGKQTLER
Chain of Coagulation factor X (Homo sapiens, UniProt P00742) (P00742 235-488 limits assumed): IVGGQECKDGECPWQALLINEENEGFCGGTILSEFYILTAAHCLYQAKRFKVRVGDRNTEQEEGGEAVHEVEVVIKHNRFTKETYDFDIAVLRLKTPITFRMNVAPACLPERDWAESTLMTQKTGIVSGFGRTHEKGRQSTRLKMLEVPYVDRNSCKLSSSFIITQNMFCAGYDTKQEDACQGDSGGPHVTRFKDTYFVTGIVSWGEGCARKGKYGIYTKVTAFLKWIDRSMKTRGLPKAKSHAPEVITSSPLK

[2] = Distribution volume at steady state in dog; format: ADME, organism-based, Canis lupus familiaris; conditions: in vivo, read-out: Vdss
Outline: (§2)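 Given intravenously (rabbit: 10 mg/kg/h infusion over 60 min; dog: iv). Plasma protein-precipitated with acetonitrile; quantitation limit 5 nM. Noncompartmental fit. Half-life by nonlinear regression, AUC by trapezoidal rule. Clearance = dose/AUC0→∞. Vdss = Cl × MRT, with MRT = AUMC/AUC.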

[3] = plasma clearance in dog; format: ADME, organism-based, Canis lupus familiaris; outline: as §2
Coagulation factor X [4] = target: T1, Coagulation factor X (Oryctolagus cuniculus, UniProt O19045); test: Binding affinity against Coagulation factor X from rabbit purified enzyme
T1 sequence (O19045 whole entry): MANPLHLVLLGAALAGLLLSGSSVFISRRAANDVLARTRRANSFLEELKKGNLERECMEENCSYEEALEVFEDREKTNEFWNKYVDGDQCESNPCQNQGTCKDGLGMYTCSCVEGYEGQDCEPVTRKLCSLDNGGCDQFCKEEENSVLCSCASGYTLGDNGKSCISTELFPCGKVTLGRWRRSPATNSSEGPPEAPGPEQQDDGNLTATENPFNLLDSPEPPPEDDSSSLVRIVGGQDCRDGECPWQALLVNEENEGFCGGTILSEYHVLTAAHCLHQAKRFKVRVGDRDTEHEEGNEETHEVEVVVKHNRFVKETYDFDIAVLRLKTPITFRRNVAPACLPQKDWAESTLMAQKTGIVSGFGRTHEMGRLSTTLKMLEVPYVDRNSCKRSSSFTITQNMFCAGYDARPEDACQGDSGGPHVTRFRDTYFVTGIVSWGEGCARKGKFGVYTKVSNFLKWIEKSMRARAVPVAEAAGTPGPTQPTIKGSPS

Oryctolagus cuniculus [5] = test: Tested for inhibition of thrombus formation using arterio-venous shunt device in rabbit at 0.008-1 mg/kg/h; format: functional
Outline: (§3)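 Rabbit arteriovenous shunt containing silk thread; blood circulated 40 min, then the thread and thrombus were weighed. Compound or saline vehicle infused iv via jugular vein from 1 h before circulation through the end (100 min total). Percent inhibition of thrombus weight per treatment group; ID50 estimated by linear regression.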

[6] = (§4) Half life period of the compound; format: ADME; outline: as §2
[7] = Cmax values of the compound; format: ADME, organism-based; conditions: in vivo; outline: as §2
Oryctolagus cuniculus [8] = species: Oryctolagus cuniculus; test: Distribution volume at steady state in rabbit; conditions: in vivo, read-out: Vdss
[9] = plasma clearance in rabbit
[10] = as §4; format: ADME; outline: as §2; remark: listed apart in the source
Oryctolagus cuniculus [11] = species: Oryctolagus cuniculus; test: Tested for inhibition of thrombus formation using arterio-venous shunt device in rabbit; format: functional; outline: as §3
Coagulation factor X [12] = target: T1, Coagulation factor X; test: Binding affinity against fXa from rabbit purified enzyme

Chain of Serine protease 1 (P07477 whole entry): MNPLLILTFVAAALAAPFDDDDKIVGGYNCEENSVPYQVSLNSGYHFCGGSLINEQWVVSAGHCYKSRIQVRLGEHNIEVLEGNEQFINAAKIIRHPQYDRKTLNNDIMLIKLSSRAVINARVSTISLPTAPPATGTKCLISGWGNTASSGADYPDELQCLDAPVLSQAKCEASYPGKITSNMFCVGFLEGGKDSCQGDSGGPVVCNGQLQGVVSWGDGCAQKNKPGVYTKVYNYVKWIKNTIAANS

Row | Compound | Ki (Serine protease 1) [nM] | Ki (Prothrombin) | Ki (Coagulation factor X [1]) | other results
1 | N=C(N)c1ccc2cnn(CC(=O)Nc3ccc(-c4ccccc4S(N)(=O)=O)cn3)c2c1 | 41 | 6800 nM | 3.1 nM | –
2 | N=C(N)c1ccc2[nH]cc(CC(=O)Nc3ccc(-c4ccccc4S(N)(=O)=O)cc3Br)c2c1 | 120 | 200 nM | 0.32 nM | Vd [2]: 0.67 L/kg; clearance [3]: 22.3 mL/min/kg; Ki (Coagulation factor X [4]): 0.9 nM; ID50 (Oryctolagus cuniculus [5]): 0.14 µM/h/kg; half-life [6]: 1.8 h; Cmax [7]: 1430 nM
3 | N=C(N)c1ccc2[nH]cc(CC(=O)Nc3ccc(-c4ccccc4S(N)(=O)=O)cc3I)c2c1 | 240 | 200 nM | 0.6 nM | –
4 | CCOC(=O)C(CCc1cccc(C(=N)N)c1)Cn1cnc2ccc(C(=N)N)cc21 (stereo not drawn) | 820 | 1900 nM | 700 nM | –
5 | Cn1cc(CC(=O)Nc2ccc(-c3ccccc3S(N)(=O)=O)cn2)c2cc(C(=N)N)ccc21 | 1500 | 21000 nM | 89 nM | –
6 | CCOC(=O)C(CCc1ccc(C(=N)N)cc1)Cn1cnc2ccc(C(=N)N)cc21 (stereo not drawn) | – | > 21000 nM | 11900 nM | –
7 | N=C(N)c1ccc2c(c1)ncn2CC(=O)c1ccc(-c2ccccc2)cc1 | – | > 21000 nM | – | –
8 | N=C(N)c1ccc2ncn(CC(=O)c3ccc(-c4ccccc4)cc3)c2c1 | 320 | 1200 nM | 120 nM | –
9 | N=C(N)c1ccc2[nH]cc(CC(=O)Nc3ccc(-c4ccccc4S(N)(=O)=O)cc3F)c2c1 | 270 | 2100 nM | 3.1 nM | Vd [2]: 0.87 L/kg; clearance [3]: 18.3 mL/min/kg; half-life [6]: 2.5 h; Cmax [7]: 1630 nM
10 | N=C(N)c1ccc2ncn(CC(=O)Nc3ccc(-c4ccccc4)cc3)c2c1 | 480 | 4700 nM | 220 nM | –
11 | CCOC(=O)C(CCc1ccc(C(=N)N)cc1)Cn1cnc2cc(C(=N)N)ccc21 (stereo not drawn) | – | > 21000 nM | 2200 nM | –
12 | N=C(N)c1ccc2c(c1)ncn2CC(=O)Nc1ccc(-c2ccccc2)cc1 | > 2500 | 12500 nM | 3900 nM | –
13 | CCOC(=O)C(CCc1cccc(C(=N)N)c1)Cn1cnc2cc(C(=N)N)ccc21 (stereo not drawn) | 220 | 2000 nM | – | –

Now from value to compound, other results behind:

Row | Ki (Serine protease 1) [nM] | Ki (Prothrombin) | Ki (Coagulation factor X [1]) | Compound | other results
14 | 300 | 2800 nM | 240 nM | N=C(N)c1ccc2ncn(CC(=O)c3ccc(-c4ccccc4S(N)(=O)=O)cc3)c2c1 | –
15 | 140 | 1500 nM | 0.71 nM | N=C(N)c1ccc2c(c1)C(CC(=O)Nc1ccc(-c3ccccc3S(N)(=O)=O)cc1)CN2 (single isomer, unassigned; (+)) | –
16 | 600 | 14000 nM | 41 nM | CN(C(=O)Cc1c[nH]c2ccc(C(=N)N)cc12)c1ccc(-c2ccccc2S(N)(=O)=O)cc1 | –
17 | 120 | 900 nM | 3.4 nM | CNS(=O)(=O)c1ccccc1-c1ccc(NC(=O)Cc2c[nH]c3ccc(C(=N)N)cc23)cc1 | –
18 | 160 | 800 nM | 4.1 nM | CCNS(=O)(=O)c1ccccc1-c1ccc(NC(=O)Cc2c[nH]c3ccc(C(=N)N)cc23)cc1 | –
19 | 130 | 2700 nM | 400 nM | N=C(N)c1ccc2c(c1)ncn2CC(=O)Nc1ccc(-c2ccccc2S(N)(=O)=O)cc1 | –
20 | 47 | 2200 nM | 2.4 nM | N=C(N)c1ccc2ncn(CC(=O)Nc3ccc(-c4ccccc4S(N)(=O)=O)cc3)c2c1 | Vd (Oryctolagus cuniculus [8]): 3.04 L/kg; clearance [9]: 73.3 mL/min/kg; half-life [10]: 0.96 h; Cmax [7]: 3850 nM
21 | 150 | 2100 nM | 0.92 nM and 0.44 nM | N=C(N)c1ccc2[nH]cc(CC(=O)Nc3ccc(-c4ccccc4S(N)(=O)=O)cn3)c2c1 | Vd [2]: 1.9 L/kg; clearance [3]: 61.7 mL/min/kg; Ki (Coagulation factor X [4]): 0.93 nM; half-life [6]: 0.4 h; Cmax [7]: 2200 nM; ID50 (Oryctolagus cuniculus [11]): 0.3 µM/h/kg
22 | 160 | 1600 nM and 900 nM | – | N=C(N)c1ccc2[nH]cc(CC(=O)Nc3ccc(-c4ccccc4S(N)(=O)=O)cc3)c2c1 | Vd [2]: 0.38 L/kg; clearance [3]: 20.3 mL/min/kg; Ki (Coagulation factor X [12]): 6 nM; half-life [10]: 1.22 h; half-life [6]: 0.79 h; Cmax [7]: 1510 nM and 8700 nM; ID50 (Oryctolagus cuniculus [11]): 1.7 µM/h/kg
23 | 400 | 17000 nM | 52 nM | N=C(N)c1ccc2c(c1)C(CC(=O)Nc1ccc(-c3ccccc3S(N)(=O)=O)cc1)CN2 (single isomer, unassigned; (-)) | –
24 | 180 | 400 nM | 8 nM | CCCNS(=O)(=O)c1ccccc1-c1ccc(NC(=O)Cc2c[nH]c3ccc(C(=N)N)cc23)cc1 | –
25 | 140 | 500 nM | 0.7 nM | N=C(N)c1ccc2[nH]cc(CC(=O)Nc3ccc(-c4ccccc4S(N)(=O)=O)cc3Cl)c2c1 | Vd [2]: 2.01 L/kg; clearance [3]: 50 mL/min/kg; Ki (Coagulation factor X [4]): 0.79 nM; half-life [6]: 1.75 h; Cmax [7]: 650 nM; ID50 (Oryctolagus cuniculus [11]): 0.35 µM/h/kg
26 | 340 | 1000 nM | 2.3 nM | Cc1cc(-c2ccccc2S(N)(=O)=O)ccc1NC(=O)Cc1c[nH]c2ccc(C(=N)N)cc12 | –
27 | 390 | 1700 nM | 7 nM | CN(C)S(=O)(=O)c1ccccc1-c1ccc(NC(=O)Cc2c[nH]c3ccc(C(=N)N)cc23)cc1 | –
